What was measured:
Assay type in all cases: functional
PC-3 = test: Cytotoxicity against human PC3 cells after 48 hrs by SRB assay; details: PC-3, 48 h
Outline: (§1)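 Cells were grown in RPMI 1640 with 10% FBS and 2 mM L-glutamine, plated 24 h before dosing, then given continuous 48 h exposure at 0.1, 1, 10 and 100 µM in triplicate wells. Cells were fixed with cold TCA (10% final, 60 min, 4 °C), stained with 0.4% SRB in 1% acetic acid for 20 min, eluted with 10 mM Tris base, and read at 540/690 nm. GI50 was taken from [(Ti−Tz)/(C−Tz)]×100 = 50; three determinations were averaged.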

SR = test: Cytotoxicity against human SR cells after 48 hrs by SRB assay
SK-MEL-28 = test: Cytotoxicity against human SK-MEL-28 cells after 48 hrs by SRB assay; details: SK-MEL-28, 48 h
OVCAR-5 = test: Cytotoxicity against human OVCAR5 cells after 48 hrs by SRB assay; details: OVCAR-5, 48 h
OVCAR-3 = test: Cytotoxicity against human OVCAR-3 cells after 48 hrs by SRB assay; details: OVCAR-3, 48 h
NCI-H226 = test: Cytotoxicity against human NCI-H226 cells after 48 hrs by SRB assay; details: NCI-H226, 48 h
SF-295 = test: Cytotoxicity against human SF295 cells after 48 hrs by SRB assay; details: SF-295, 48 h
OVCAR-4 = test: Cytotoxicity against human OVCAR4 cells after 48 hrs by SRB assay; details: OVCAR-4, 48 h
COLO 205 = test: Cytotoxicity against human COLO205 cells after 48 hrs by SRB assay; details: COLO 205, 48 h; outline: as §1
M14 = test: Cytotoxicity against human M14 cells after 48 hrs by SRB assay; details: M14, 48 h
SW-620 = test: Cytotoxicity against human SW620 cells after 48 hrs by SRB assay; details: SW-620, 48 h
SK-OV-3 = test: Cytotoxicity against human SKOV3 cells after 48 hrs by SRB assay; details: SK-OV-3, 48 h
HCT-15 = test: Cytotoxicity against human HCT15 cells after 48 hrs by SRB assay; details: HCT-15, 48 h
ACHN = test: Cytotoxicity against human ACHN cells after 48 hrs by SRB assay
HT-29 = test: Cytotoxicity against human HT-29 cells after 48 hrs by SRB assay; details: HT-29, 48 h
HOP-62 = test: Cytotoxicity against human HOP62 cells after 48 hrs by SRB assay; details: HOP-62, 48 h; outline: as §1
EKVX = test: Cytotoxicity against human EKVX cells after 48 hrs by SRB assay
UO-31 = test: Cytotoxicity against human UO31 cells after 48 hrs by SRB assay; details: UO-31, 48 h
SK-MEL-5 = test: Cytotoxicity against human SK-MEL-5 cells after 48 hrs by SRB assay; details: SK-MEL-5, 48 h
BT-549 = test: Cytotoxicity against human BT549 cells after 48 hrs by SRB assay; details: BT-549, 48 h
MDA-MB-231 = test: Cytotoxicity against human MDA-MB-231 cells after 48 hrs by SRB assay; details: MDA-MB-231, 48 h
UACC-257 = test: Cytotoxicity against human UACC257 cells after 48 hrs by SRB assay; details: UACC-257, 48 h
HCC 2998 = test: Cytotoxicity against human HCC2998 cells after 48 hrs by SRB assay; details: HCC 2998, 48 h
LOX IMVI = test: Cytotoxicity against human LOXIMVI cells after 48 hrs by SRB assay
SK-MEL-2 = test: Cytotoxicity against human SK-MEL-2 cells after 48 hrs by SRB assay; details: SK-MEL-2, 48 h
A498 = test: Cytotoxicity against human A498 cells after 48 hrs by SRB assay; details: A498, 48 h
NCI/ADR-RES = test: Cytotoxicity against human NCI/ADR-RES cells after 48 hrs by SRB assay
U-251 = test: Cytotoxicity against human U251 cells after 48 hrs by SRB assay; details: U-251, 48 h
MDA-MB-435 = test: Cytotoxicity against human MDA-MB-435 cells after 48 hrs by SRB assay; details: MDA-MB-435, 48 h
NCI-H23 = test: Cytotoxicity against human NCI-H23 cells after 48 hrs by SRB assay; details: NCI-H23, 48 h
SF-268 = test: Cytotoxicity against human SF268 cells after 48 hrs by SRB assay; details: SF-268, 48 h
HCT-116 = test: Cytotoxicity against human HCT116 cells after 48 hrs by SRB assay; details: HCT-116, 48 h
IGROV-1 = test: Cytotoxicity against human IGROV1 cells after 48 hrs by SRB assay; details: IGROV-1, 48 h
NCI-H522 = test: Cytotoxicity against human NCI-H522 cells after 48 hrs by SRB assay; details: NCI-H522, 48 h
SNB-75 = test: Cytotoxicity against human SNB75 cells after 48 hrs by SRB assay; details: SNB-75, 48 h
CAKI-1 = test: Cytotoxicity against human Caki1 cells after 48 hrs by SRB assay; details: CAKI-1, 48 h
SNB-19 = test: Cytotoxicity against human SNB19 cells after 48 hrs by SRB assay; details: SNB-19, 48 h
RXF 393 = test: Cytotoxicity against human […] cells after 48 hrs by SRB assay; details: RXF 393, 48 h
NCI-H322M = test: Cytotoxicity against human NCI-H322M cells after 48 hrs by SRB assay
K562 = test: Cytotoxicity against human K562 cells after 48 hrs by SRB assay; details: K562, 48 h
SN12C = test: Cytotoxicity against human SN12C cells after 48 hrs by SRB assay
HOP-92 = test: Cytotoxicity against human HOP92 cells after 48 hrs by SRB assay; details: HOP-92, 48 h
NCI-H460 = test: Cytotoxicity against human NCI-H460 cells after 48 hrs by SRB assay; details: NCI-H460, 48 h
OVCAR-8 = test: Cytotoxicity against human OVCAR8 cells after 48 hrs by SRB assay; details: OVCAR-8, 48 h
TK-10 = test: Cytotoxicity against human TK10 cells after 48 hrs by SRB assay; details: TK-10, 48 h
MCF7 = test: Cytotoxicity against human MCF7 cells after 48 hrs by SRB assay; details: MCF7, 48 h; outline: as §1
KM12 = test: Cytotoxicity against human KM12 cells after 48 hrs by SRB assay; details: KM12, 48 h
Malme-3M = test: Cytotoxicity against human MALME-3M cells after 48 hrs by SRB assay
T47D = test: Cytotoxicity against human T47D cells after 48 hrs by SRB assay
UACC-62 = test: Cytotoxicity against human UACC62 cells after 48 hrs by SRB assay; details: UACC-62, 48 h
786-0 = test: Cytotoxicity against human 786-0 cells after 48 hrs by SRB assay; details: 786-0, 48 h
MDA-MB-468 = test: Cytotoxicity against human MDA-MB-468 cells after 48 hrs by SRB assay; details: MDA-MB-468, 48 h
SF-539 = test: Cytotoxicity against human SF539 cells after 48 hrs by SRB assay; details: SF-539, 48 h
HL-60(TB) = test: Cytotoxicity against human HL-60(TB) cells after 48 hrs by SRB assay; details: HL-60, 48 h
DU-145 = test: Cytotoxicity against human DU145 cells after 48 hrs by SRB assay; details: DU-145, 48 h
[1] = Cytotoxicity against human Hs 578T cells after 48 hrs by SRB assay
CCRF-CEM = test: Cytotoxicity against human CCRF-CEM cells after 48 hrs by SRB assay
MOLT-4 = test: Cytotoxicity against human MOLT4 cells after 48 hrs by SRB assay; details: MOLT-4, 48 h
A549 = test: Cytotoxicity against human A549 cells after 48 hrs by SRB assay; details: A549, 48 h; outline: as §1

COc1cc(/C=C/C(=O)N2CCN(C(=O)c3cc(OC)c(OC)c(OC)c3)CC2)ccc1OCCCOc1cc2c(cc1OC)C(=O)N1CCC[C@H]1C=N2
GI50 (PC-3): 730 nM
GI50 (SR): 280 nM
GI50 (SK-MEL-28): 200 nM
GI50 (OVCAR-5): 290 nM
GI50 (OVCAR-3): 210 nM
GI50 (NCI-H226): 310 nM
GI50 (SF-295): 310 nM
GI50 (OVCAR-4): 1070 nM
GI50 (COLO 205): 190 nM
GI50 (M14): 320 nM
GI50 (SW-620): 170 nM
GI50 (SK-OV-3): 610 nM
GI50 (HCT-15): 2980 nM
GI50 (ACHN): 2540 nM
GI50 (HT-29): 260 nM
GI50 (HOP-62): 230 nM
GI50 (EKVX): 720 nM
GI50 (UO-31): 2590 nM
GI50 (SK-MEL-5): 190 nM
GI50 (BT-549): 150 nM
GI50 (MDA-MB-231): 230 nM
GI50 (UACC-257): 350 nM
GI50 (HCC 2998): 240 nM
GI50 (LOX IMVI): 240 nM
GI50 (SK-MEL-2): 260 nM
GI50 (A498): 190 nM
GI50 (NCI/ADR-RES): 8910 nM
GI50 (U-251): 180 nM
GI50 (MDA-MB-435): 180 nM
GI50 (NCI-H23): 260 nM
GI50 (SF-268): 240 nM
GI50 (HCT-116): 170 nM
GI50 (IGROV-1): 240 nM
GI50 (NCI-H522): 60 nM
GI50 (SNB-75): 210 nM
GI50 (CAKI-1): 2110 nM
GI50 (SNB-19): 380 nM
GI50 (RXF 393): 540 nM
GI50 (NCI-H322M): 340 nM
GI50 (K562): 690 nM
GI50 (SN12C): 270 nM
GI50 (HOP-92): 490 nM
GI50 (NCI-H460): 240 nM
GI50 (OVCAR-8): 450 nM
GI50 (TK-10): 290 nM
GI50 (MCF7): 80 nM
GI50 (KM12): 210 nM
GI50 (Malme-3M): 170 nM
GI50 (T47D): 230 nM
GI50 (UACC-62): 160 nM
GI50 (786-0): 270 nM
GI50 (MDA-MB-468): 70 nM
GI50 (SF-539): 240 nM
GI50 (HL-60(TB)): 180 nM
GI50 (DU-145): 330 nM
GI50 [1]: 230 nM
GI50 (CCRF-CEM): 80 nM
GI50 (MOLT-4): 230 nM
GI50 (A549): 1890 nM

— ChEMBL document CHEMBL1240420, “Synthesis and biological evaluation of cinnamido linked pyrrolo[2,1-c][1,4]benzodiazepines as antimitotic agents” (Eur J Med Chem, 2010)
